The record followed here is ChEMBL document CHEMBL4270562, “Synthesis and evaluation of the cytotoxic activity of Furanaphthoquinones tethered to 1H-1,2,3-triazoles in Caco-2, Calu-3, MDA-MB231 cells” (Eur J Med Chem, 2018).

A short description of series [1]: Cytotoxicity against African green monkey Vero cells assessed as cell viability at 5 uM after 48 hrs by MTT assay relative to control. In kind it is cell-based. To be noted: chlorocebus sabaeus, read-out: Activity. In a few lines:
(§1)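 Single-concentration screen at 5 μM. Cells were seeded at 32,000/well and pre-incubated 24 h at 37 °C, 5% CO2, then treated 48 h in 10% FBS DMEM or RPMI containing 0.5% DMSO. MTT (2.5 mg/mL solution, 3 h), formazan dissolved in DMSO, absorbance at 570/690 nm. Viability expressed as % of untreated cells, mean ± SD.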
Background: Tetrazolium assays rely on reduction of a dye to a coloured formazan, in cell work by metabolically active cells.

The subject of series [2] is Calu-3. As to the kind of experiment: Cytotoxicity against human Calu3 cells assessed as cell viability at 5 uM after 48 hrs by MTT assay relative to control. In kind it is functional. As to conditions: Calu-3, 48 h, read-out: Activity; call rule not given here. The method, boiled down:
as §1

Series [3] has as its system MDA-MB-231. Description: Cytotoxicity against human MDA-MB-231 cells assessed as cell viability at 5 uM after 48 hrs by MTT assay relative to control. In kind it is functional. As to conditions: MDA-MB-231, 48 h, read-out: Activity. In a few lines:
as §1

In series [4] the test system is Caco-2. As to the kind of experiment: Cytotoxicity against human Caco2 cells assessed as cell viability at 5 uM after 48 hrs by MTT assay relative to control. As to conditions: Caco-2, 48 h, read-out: Activity. It counts as functional. In a few lines:
as §1

Series [5] can be described thus: Selectivity index, ratio of CC50 for African green monkey Vero cells to IC50 for human Caco2 cells. As to conditions: Vero cells (CC50) and Caco2 cells (IC50). It counts as toxicity. The method, boiled down: (§2)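 Cells seeded at 32,000/well, grown 24 h at 37 °C in 5% CO2, then exposed for 48 h to samples at 5 to 400 μM in 10% FBS DMEM or RPMI with 0.5% DMSO. Vehicle medium with 0.5% DMSO served as control. Viability was read by MTT reduction: MTT solution (2.5 mg/mL) in HBSS for 3 h, DMSO to dissolve formazan, absorbance at 570/690 nm. IC50 (tumour lines) and CC50 (Vero) were derived from survival relative to untreated cells, and SI was calculated from them.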

Series [6] in a line: Effect on prothrombin time in human platelet poor plasma at 100 uM after 3 hrs. In kind it is ADME, cell-free. In a few lines:
(§3)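 Citrated platelet-poor plasma tested with sample at 100 μM, vehicle DMSO ≤1%. Clotting times (PT, aPTT) were measured on a coagulation analyzer. DMSO 1% was the negative control and rivaroxaban 100 μM the positive anticoagulant control.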

A short description of series [7]: Cytotoxicity against African green monkey Vero cells assessed as cell viability after 48 hrs by MTT assay relative to control. As to conditions: chlorocebus sabaeus. It counts as cell-based. In a few lines: as §2
Series [8] in a line: Effect on activated thromboplastin time in human platelet poor plasma at 100 uM after 3 hrs. It counts as ADME, cell-free. In a few lines: as §3
For series [9], the system named is Platelet. Description: Inhibition of arachidonic acid-induced platelet aggregation in human platelet rich plasma at 100 uM preincubated for 2 mins followed by arachidonic acid addition and measured after 3 hrs by turbidimetric analysis. In kind it is cell-based. In a few lines: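 Fresh platelet-rich plasma pre-incubated 2 min at 37 °C with sample (100 μM) before arachidonic acid stimulation. Aggregation was followed turbidimetrically in a lumi-aggregometer. DMSO 1% was the negative control and acetylsalicylic acid 100 μM the positive control.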

Series [10] concerns Caco-2. Description: Cytotoxicity against human Caco2 cells assessed as cell viability after 48 hrs by MTT assay relative to control. It counts as functional, cell-based. As to conditions: Caco-2, 48 h. The method, boiled down:
as §2

Regarding `COc1ccc(-n2cc(C3CC4=C(O3)C(=O)c3ccccc3C4=O)nn2)cc1` (stereo not given), the viability at 48 h, 5 µM in series [1] was 64.8%. The viability at 5 µM in [2] came to 125%; in series [3], 99.6%; in [4], 81.8%.
With `O=C1C2=C(OC(c3cn(-c4ccc(Cl)cc4)nn3)C2)C(=O)c2ccccc21` (stereo not given), in [1], the viability at 48 h, 5 µM was determined as 78.1%. The viability at 5 µM amounted to 134% in series [2], 103% in series [3] and 82.1% in series [4].
For `O=C1C(=O)c2ccccc2C2=C1CC(c1cn(-c3cc(Cl)ccc3Cl)nn1)O2` (stereo not given), in that order: 74.7%, 118%, 82.1% and 78.1%.
As for `O=C1C2=C(OC(c3cn(-c4ccc(F)cc4)nn3)C2)C(=O)c2ccccc21` (stereo not given), in [1], the viability at 48 h, 5 µM was 73%. The values for the viability at 5 µM in series [2], in series [3] and in series [4] were 104%, 97.9% and 77.3%, respectively.
Consider `O=C1C(=O)c2ccccc2C2=C1CC(c1cn(-c3ccc(Cl)c(Cl)c3)nn1)O2` (stereo not given), for which, in series [1], the viability at 48 h, 5 µM stood at 81%. In addition, the figures for the viability at 5 µM in [2], in series [3] and in series [4] were 111%, 90.2% and 94.4%, respectively.
Turning to `O=C1C2=C(OC(c3cn(-c4ccccc4)nn3)C2)C(=O)c2ccccc21` (stereo not given), the viability at 48 h, 5 µM in series [1] came to 76.2%. Also, the viability at 5 µM in series [2] was determined as 113%; in series [3], 109%; in series [4], 88.3%.
As for `Cc1ccc(-n2cc(C3CC4=C(O3)c3ccccc3C(=O)C4=O)nn2)cc1` (stereo not given), the viability at 48 h, 5 µM in [1] turned out to be 41.8%. Further, the viability at 5 µM turned out to be 111% in series [2], 90.7% in series [3] and 33.3% in series [4].
Regarding `O=C1C(=O)c2ccccc2C2=C1CC(c1cn(-c3ccc(Cl)cc3)nn1)O2` (stereo not given), the viability at 48 h, 5 µM in [1] came out at 59.3%. The viability at 5 µM in series [2] came to 122%; in series [3] it was 46.5%; in series [4], 46.4%.
For `O=C1C(=O)c2ccccc2C2=C1CC(c1cn(-c3ccc([N+](=O)[O-])cc3)nn1)O2` (stereo not given), in that order: 88.7%, 133%, 99.2% and 86.9%.
With `COc1ccc(-n2cc(C3CC4=C(O3)c3ccccc3C(=O)C4=O)nn2)cc1` (stereo not given), in series [1], the viability at 48 h, 5 µM turned out to be 34.1%. In addition, the viability at 5 µM in series [2] stood at 113%; in series [3], 41.1%; in series [4], 23%.
`O=C1C(=O)c2ccccc2C2=C1CC(c1cn(-c3ccc(F)cc3)nn1)O2` (stereo not given): the viability at 48 h, 5 µM in series [1] worked out at 55.8%. Moreover, the results for the viability at 5 µM in series [2], in [3] and in [4] were 117%, 41.5% and 37.9%, respectively.
In the case of `O=C1C2=C(OC(c3cn(-c4cc(Cl)ccc4Cl)nn3)C2)C(=O)c2ccccc21` (stereo not given), the viability at 48 h, 5 µM in [1] turned out to be 90.4%. Further, the viability at 5 µM was 139% in series [2], 104% in series [3] and 85.8% in series [4].
With `Cc1ccc(-n2cc(C3CC4=C(O3)C(=O)c3ccccc3C4=O)nn2)cc1` (stereo not given), in [1], the viability at 48 h, 5 µM stood at 74%. In addition, the viability at 5 µM in series [2] was found to be 112%; in [3], 95.3%; in series [4] it was 88%.
As for `O=C1C2=C(OC(c3cn(-c4ccc(Cl)c(Cl)c4)nn3)C2)C(=O)c2ccccc21` (stereo not given), in series [1], the viability at 48 h, 5 µM was 78.7%. Also, the figures for the viability at 5 µM in series [2], in series [3] and in series [4] were 111%, 96.6% and 83.9%, respectively.
Regarding `O=C1C2=C(OC(c3cn(-c4ccc([N+](=O)[O-])cc4)nn3)C2)C(=O)c2ccccc21` (stereo not given), the viability at 48 h, 5 µM in [1] was 63.6%. For the same molecule, the viability at 5 µM in [2] is 120%; in [3], 97.4%; in series [4] it was 95.5%.
In the case of `O=C1C(=O)c2ccccc2C2=C1CC(c1cn(-c3ccccc3)nn1)O2` (stereo not given), in series [5], the selectivity ratio came out at 6.25. Besides, the Activity result in [6], in series [8] and in [9] was “Non-Toxic” in each case. Moreover, in series [7], the CC50 (usually the concentration that lowers cell viability or growth by half) at 48 h was determined as 28 µM. Moreover, in [1], the viability at 48 h, 5 µM is 68%. Besides, the figures for the viability at 5 µM in [2], in [3] and in series [4] were 110%, 87.7% and 23.9%, respectively. The IC50 (as a rule, the concentration that inhibits the measured activity by half) in series [10] turned out to be 4.48 µM.
